High-throughput results as filed in PubChem BioAssay.
sPLA2-III inh: human group III sPLA2 inhibitors, primary screen, biochemical, QFRET, BODIPY PC-A2 liposome substrate. Group 3 secretory phospholipase A2 (Homo sapiens), Q9NZ20. QFRET BODIPY PC-A2 liposome hydrolysis, fluorescence. inhibition, % at 12.2 µM. actives 0.56% (n = 370,000). AID 743126, 2013;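 active = inhibition above mean plus 3 SD of compounds lying within the high and low control bounds, cut at about 19% in these data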;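 also: 0% = median of test compound wells and 100% = no enzyme DMSO wells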
HTR2A ag: mouse Htr2a agonists via beta-arrestin recruitment, primary screen, cell-based, luminescence. AID 624169, 2012. actives 0.66% (n = 360,000). activation, % at 7.6 µM. 5-hydroxytryptamine receptor 2A (Mus musculus), P35363. CHO-K1 mHTR2A beta-arrestin complementation; percent of 30 µM serotonin response;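 active = activation above a run cutoff, the mean activation of all tested compounds plus 3 SD, cut at about 14% in these data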;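 also: 0% = plate median of compound wells and 100% = 30 µM serotonin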
CendR NRP1 mod: modulators of CendR peptide binding to NRP-1, primary screen, biochemical, fluorescence polarization, uHTS. AID 602438, 2012. actives 0.85% (n = 360,000). FAM-RPARPAR peptide binding to NRP-1. inhibition, % at 25 µM. Neuropilin-1 (Homo sapiens), O14786;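 active = inhibition or corrected inhibition above about 18%, plus a signal ratio from 0.5 to 1.5, limit read from the data, passing the limit was not always enough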
Target sequence (O14786 whole entry, looked up): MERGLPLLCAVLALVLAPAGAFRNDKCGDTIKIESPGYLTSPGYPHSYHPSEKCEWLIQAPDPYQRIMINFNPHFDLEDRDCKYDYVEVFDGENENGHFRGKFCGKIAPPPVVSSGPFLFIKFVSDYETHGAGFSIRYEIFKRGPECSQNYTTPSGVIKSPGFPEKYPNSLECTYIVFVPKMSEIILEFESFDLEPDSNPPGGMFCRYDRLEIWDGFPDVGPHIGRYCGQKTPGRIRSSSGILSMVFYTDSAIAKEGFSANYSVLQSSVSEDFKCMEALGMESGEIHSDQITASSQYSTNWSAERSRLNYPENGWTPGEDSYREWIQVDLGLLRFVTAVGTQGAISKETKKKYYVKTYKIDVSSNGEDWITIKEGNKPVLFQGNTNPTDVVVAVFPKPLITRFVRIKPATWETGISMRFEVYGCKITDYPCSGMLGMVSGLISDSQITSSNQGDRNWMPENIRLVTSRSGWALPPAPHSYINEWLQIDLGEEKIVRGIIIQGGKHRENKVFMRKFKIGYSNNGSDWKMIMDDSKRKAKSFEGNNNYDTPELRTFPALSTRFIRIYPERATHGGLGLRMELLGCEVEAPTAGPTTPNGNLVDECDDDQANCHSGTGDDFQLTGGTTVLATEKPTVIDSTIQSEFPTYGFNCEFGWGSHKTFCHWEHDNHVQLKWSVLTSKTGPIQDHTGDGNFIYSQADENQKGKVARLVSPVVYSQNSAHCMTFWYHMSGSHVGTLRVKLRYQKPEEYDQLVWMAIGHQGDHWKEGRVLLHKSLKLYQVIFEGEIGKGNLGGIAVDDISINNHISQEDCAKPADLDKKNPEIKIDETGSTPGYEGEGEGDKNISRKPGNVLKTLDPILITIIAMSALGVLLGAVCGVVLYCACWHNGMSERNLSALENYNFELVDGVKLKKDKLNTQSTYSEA
Arr AP2 block: inhibitors of beta-arrestin/AP2 binding, primary screen, biochemical, GPCR trafficking, flow cytometry; beta-arrestin 1 C-terminal peptide binding to AP2 beta2-adaptin appendage (human); FITC-arrestin peptide / GST-AP2 beads; AP2 beta2 appendage carries R879A mutation; inhibition, % at 10 µM; actives 0.31% (n = 340,000);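 active = inhibition above a set limit, near 3 SD of compounds lacking own fluorescence, cut at about 54% in these data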;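 also: plate controls were DMSO wells for no effect and 5 µM unlabelled arrestin peptide for full effect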
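Material – AP2 appendage R879A on GSH beads · Buffer or medium – PBS with 0.05% Tween 20 and 0.1% BSA · Probe or stimulus – fluorescein-tagged arrestin peptide at 50 nM final · Incubation – compound with beads 12 min RT, then probe 1 h RT · Detection – high-throughput flow cytometry of beads, ex 488, em 535 nm · Evaluation – percent response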
Hep lipid drop: inhibitors of hepatocyte lipid droplet formation, primary screen, imaging, high-throughput imaging, BODIPY stain; inhibition, % at 6.5 µM; AML12 mouse hepatocytes, oleate lipid droplets; actives 0.4% (n = 240,000);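 active = lipid droplet intensity inhibited by at least 50%, with more than 500 cells counted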
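Assay system: AML12 mouse liver cells | Compound: 6.5 µM single-point dosing | Schedule: Overnight exposure | Technique: Fluorescence imaging, 20x objective, two fields per well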
M18AAP inhibitor: PfM18AAP inhibitors, malaria aminopeptidase, primary screen, biochemical, QFRET, recombinant enzyme; H-Glu-NHMec fluorogenic cleavage; inhibition, % at 7.35 µM; actives 1.2% (n = 290,000); AID 1822, 2009;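 active = inhibition above the campaign mean inhibition over all tested compounds plus 3 SD, cut at about 28% in these data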;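 also: 0% = plate median of test compound wells and 100% = 2 mM ZnCl2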
Arr AP2 CP1: inhibitors of arrestin peptide binding to AP2, confirmation, biochemical, cherry pick 1, flow cytometry beads | GST-AP2 beads, FITC arrestin peptide binding; GST-fused beta2-adaptin appendage, R879A mutant | actives 2% (n = 1,300) | shares compounds with Arr AP2 block | inhibition, % at 10 µM;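 active = inhibition above a set limit, roughly 3 SD of non-fluorescent compound noise, cut at about 38% in these data; inactive = inhibition at or below that limit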;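 also: loss of bead fluorescence from 50 nM FITC arrestin peptide bound to appendage; 0% = negative control wells and 100% = excess unlabelled arrestin peptide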
GST-FITC bead: GST-fluorescein capture on glutathione beads, confirmation, artefact control for arrestin-AP2 inhibitor project, biochemical, cherry pick 1, flow cytometry | shares compounds with Arr AP2 block | AID 588338, 2011 | inhibition, % at 10 µM | actives 2% (n = 1,300) | GST-fluorescein binding to GSH beads, fluorescence, counter-screen;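 active = inhibition above 50%, about 3 SD of the inhibition seen with non-fluorescent compounds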;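 also: fluorescein maleimide labelled GST captured on 4 micron glutathione beads; higher means more loss of bead fluorescence from quenching or blocked binding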
Numbers without * were called inactive; ? = inconclusive; · = no result shown. Most compounds without a hit are left out; they make up all but 3.3% or so of the library.

SMILES	sPLA2-III inh	HTR2A ag	CendR NRP1 mod	Arr AP2 block	Hep lipid drop	M18AAP inhibitor	Arr AP2 CP1	GST-FITC bead
CCSc1nc(N2CCOCC2)c2c(c1C#N)CC(C)(C)N(C)C2	0	0	10	54*	5	14	-15	-6
O=C(COC(=O)Cc1ccsc1)Nc1cccc(F)c1	4	1	8	-6	·	·	·	·
CN(C)c1cccc(/C=C2\CC3(OC(=O)c4ccco4)CCCN2C3)c1 (stereo not given)	8	·	·	·	·	·	·	·
CCCCc1c(-c2ccccc2OC)ncn1Cc1ccccc1C	-12	·	·	·	·	·	·	·
Cc1cc(C)cc(NC(=O)Cn2c(-c3ccccc3Cl)nc3ccccc32)c1	1	1	1	2	-6	-1	·	·
O=C(N/N=C/c1cccc([N+](=O)[O-])c1)c1cc2ccccc2o1	0	-4	-3	107*	8	3	2	-1
Cn1ccc2c(-c3ccc4[nH]ccc4c3)cc3c(c21)C1CCC3O1 (stereo not given)	-18	-1	-5	·	·	·	·	·
CN(Cc1ccco1)C(=O)[C@H](Cc1ccccc1)NC(=O)CC[C@H]1O[C@@H](n2ccc(=O)[nH]c2=O)[C@H](O)[C@@H]1O	11	1	-1	·	·	·	·	·
O=C(CCC(=O)N1CCCCC1)Nc1ccc(Cl)c(Cl)c1	10	-1	6	85*	6	-16	-1	-4
CCOc1ccc(OCC)c(NC(=O)CSCC(=O)O)c1	3	-1	-3	7	·	0	·	·
COc1ccc(Nc2nc3cc(C)ccc3cc2C#N)c(OC)c1	2	3	3	91*	13	-4	12	75*
Cc1cccc(NC(=O)CN2CCN(C(=O)c3ccc(-c4nc5ccccc5s4)o3)CC2)c1C	7	0	-18	59*	·	·	-3	11
CC(/C=C/c1ccccc1)=N/NC(=O)c1nc2nc(C)cc(C)n2n1	5	0	6	-12	3	-2	·	·
CC(=O)c1ccccc1NC(=O)c1cc(S(=O)(=O)N2CCOCC2)ccc1N1CCCC1	-1	-2	5	-1	·	·	1	-7
CC(=O)Nc1nnc(S(=O)(=O)N2CCN(c3ccc(Cl)cc3[N+](=O)[O-])CC2)s1	-1	1	4	56*	-7	1	20	-17
CCOc1ccccc1OCCC(=O)Nc1ccc2c(c1)OCO2	10	0	5	2	·	·	-3	-1
COc1ccc(NC(=O)c2ccco2)cc1NC(=O)c1ccccc1[N+](=O)[O-]	4	-3	5	55*	35	1	3	3
CS(=O)(=O)N(Cc1ccc(Cl)cc1)c1ccc(C(=O)NCc2ccccn2)cc1	-12	2	-13	2	-25	3	·	·
CN(C)c1ccc2nc3ccc(=[N+](C)C)cc-3sc2c1	4	-10	13	23	16	22	·	·
Cc1ccc(C(=O)Nc2cc3c(cc2N2CCCCC2)n(C)c(=O)n3C)cc1	·	3	5	-1	?	5	4	3
CC(=O)c1ccc(OCCCC(=O)Nc2ccc3c(c2)OCCO3)cc1	3	-2	-9	-2	·	·	-3	-3
CC(=O)c1cccc(NC(=O)c2cc(-n3cnnc3)ccc2Cl)c1	6	0	-4	4	2	6	·	·
CCOC(=O)c1sc(=S)n(-c2ccc(F)c(F)c2)c1N	5	5	-12	-5	-20	-7	·	·
CCCSc1ccc([C@@H]2[C@@H]3C(=O)N(C)C(=O)[C@@H]3[C@]3(C(=O)OC)CCCN23)cc1OC	·	2	-3	60*	·	·	-5	-7
O=C(C[n+]1ccc(C(=O)NCc2ccccc2)cc1)c1ccc(Cl)cc1	2	-7	2	26	-15	0	·	·
SMILES	sPLA2-III inh	HTR2A ag	CendR NRP1 mod	Arr AP2 block	Hep lipid drop	M18AAP inhibitor	Arr AP2 CP1	GST-FITC bead
CC1CCN(C(=O)COC(=O)c2cc3ccccc3oc2=O)CC1	10	2	-6	1	·	·	·	·
COc1ccc(N(C(=O)c2ccco2)C(C(=O)NC2CCCCC2)c2cccs2)cc1OC (stereo not given)	-6	7	18	105*	-6	3	2	-11
CC(C)c1ccc2[nH]c(O)c(N=NC(=O)c3cccc(S(=O)(=O)Nc4ccccc4Cl)c3)c2c1	-3	6	0	100*	-11	0	-4	-5
COc1cc(C(=O)Nc2cc3c(cc2N2CCCCC2)n(C)c(=O)n3C)cc(OC)c1OC	-2	-2	28*	-12	-36	7	4	-2
Cc1n[nH]c(=O)c2c(NC(=O)CSc3nncs3)oc(C)c12	13	8	-4	22	·	·	·	·
Oc1[nH]c2c(Cl)cc(Cl)cc2c1N=NC(=S)NCC1CCCO1 (stereo not given)	-5	4	-12	104*	-8	-9	20	1
O=c1cc(CO)[nH]cc1OCc1ccccc1	8	-1	2	61*	-16	-2	-5	-5
CCN1/C(=C/C=C/c2sc3ccccc3[n+]2CC)Sc2ccccc21	·	-8	-65	75*	·	·	33	32
CCn1cnc2cc(NS(=O)(=O)c3ccc(OC)c(OC)c3)ccc21	0	0	0	61*	1	-15	2	-5
CC(=O)C1=C(O)C(=O)N(c2ccc(S(N)(=O)=O)cc2)C1c1ccc([N+](=O)[O-])cc1 (stereo not given)	-5	0	2	97*	·	7	-2	-7
CCCCN1CC(COc2ccc(OC)cc2)OCCS1(=O)=O (stereo not given)	-6	·	·	·	·	·	·	·
C[C@H]1CCC/C=C/C(=O)c2c(cc(O)c(Cl)c2O)CC(=O)O1	-13	·	·	·	·	·	·	·
